Results as given in PubChem BioAssay AID1753 (Vanderbilt High Throughput Screening Facility, 2009).
Records with an inconclusive call do not appear. Active and inactive are the calls of the source.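 How the source made its calls: active means a converged dose-response curve, firm or less certain, in at least 2 of 3 replicates; inactive means the rest, inconclusive results apart.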

The compounds below were run on native HEK293 thallium flux, FluoZin2 fluorescence, ouabain (assay: parental HEK Tl+ uptake potency, primary conditions – HEK cells, counterscreen, counter-screen for KCC2 modulator project, dose response (AID 1753)).
How it was run: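 Detection: kinetic FluoZin2 fluorescence (dye loaded at 0.5 µM), 1 Hz reads / Material: untransfected HEK cells, thallium flux / Schedule: 10–20 s post-thallium window / Probe or stimulus: thallium stimulus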
For `Cc1nn(-c2ccccc2)c2sc(C(=O)N(Cc3ccco3)C(C)C(=O)NC(C)(C)C)cc12` (stereo not drawn), the EC50 was 10400 nM (inactive).
With `CC(C)c1ccc(OCC(=O)NNC(=O)c2cnccn2)cc1` the EC50 was 12200 nM (inactive).
`CCOc1[nH]n(-c2ccccc2)c(=O)c1C=Nc1ccc(F)cc1F` showed an EC50 of 1430 nM.
`CCCC(=O)OCC[N+](C)(C)C` was tested, and the EC50 was 8.1 nM (inactive).
`COc1ccc(N2C(=S)N=C(Nc3cccc(C)c3)C23CCCCC3)cc1` was tested, and the EC50 was 1920 nM.
For `CCOc1cccc(C(=O)NC(=S)Nc2cccc(C)c2)c1`, the EC50 was 7280 nM.
`NC(=S)N=Nc1c(O)n(Cc2ccccc2)c2ccccc12` was tested, and the EC50 was 124 nM (inactive).
`Cc1onc(-c2ccccc2Cl)c1C(=O)NC(=S)Nc1ccc(C(C)C)cc1` showed an EC50 of 178 nM.
In the case of `Cc1ccc(-c2n[nH]c(=S)n2/N=C/C=C\c2ccccc2[N+](=O)[O-])cc1`, the EC50 is reported as 1470 nM.
`COc1ccc(Cn2c(=S)[nH]c3ccccc32)cc1` showed an EC50 of 436 nM.
`CC(=O)c1cccc(NC(=S)NC(=O)c2ccc(C)cc2)c1` gave an EC50 of 888 nM.
In the case of `COc1ccc(-c2nnc(-c3ccc(OCC(C)C)cc3)o2)cc1`, the EC50 is reported as 777 nM (inactive).
In the case of `O=C(NC(=S)Nc1cccc2cccnc12)c1cccs1`, the EC50 is reported as 114 nM (inactive).
With `Cn1nnnc1SCCNCc1ccncc1` the EC50 was 21 nM (inactive).
For `COC(=O)c1sccc1NC(=S)OC`, the EC50 was 1800 nM.
With `COC(=O)[C@@H](NC(=O)O[C@@H]1C(=O)c2ccc(OC)cc2O[C@H]1c1cccc(C(F)(F)F)c1)C(C)C` the EC50 was 1680 nM.
With `NC(=S)N=Nc1c(O)n(Cc2ccc(F)cc2)c2ccccc12` the EC50 was 2250 nM.
In the case of `O=C(NC(=S)Nc1ccc2c(c1)OCO2)c1ccc(Cl)cc1`, the EC50 is reported as 75.7 nM (inactive).
